From ChEMBL document CHEMBL5661971 (Cancer Res, 2006) come the findings set out here.

One data set deals with HT-29. Put plainly: Antiproliferative activity against human HT-29 cells expressing B-Raf V600E mutant assessed as decrease in cell growth incubated for 72 hrs by CellTiter-Glo based luminescence assay. It is filed as functional. The note with it: HT-29, 72 h. An outline of the steps:
(§1)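 Cells treated over 1 nmol/L to 20 μmol/L in 0.1% DMSO for 72 h at 37°C, 5% CO₂. Viable cells read by CellTiter-Glo luminescence. EC50 derived from proliferation data.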
In general terms: In ATP-based viability assays light output follows the ATP content of the culture.

The nature of data set [1]: Toxicity in nude mouse xenografted with human A375P cells assessed as body weight change at 50 mg/kg administered daily for 21 days and then observed an additional 14 days following cessation of treatment. The settings on record: in vivo, 504 h, time 21 day. It is filed as organism-based. A general note: In xenograft studies the graft and the host belong to different species.

Data set [2] concerns the target RAF proto-oncogene serine/threonine-protein kinase (Homo sapiens, UniProt P04049). Put plainly: Inhibition of c-Raf (unknown origin) assessed as apparent inhibition constant. The note with it: read-out: Ki(app).
A further data set deals with SK-MEL-28. As to the kind of experiment: Antiproliferative activity against human SK-MEL-28 cells expressing B-Raf V600E mutant assessed as decrease in cell growth incubated for 72 hrs by CellTiter-Glo based luminescence assay. It is filed as functional. The note with it: SK-MEL-28, 72 h. An outline of the steps:
as §1

In the next data set the test system is A375P. Put plainly: Anti-tumor activity against human A375P cells xenografted in nude mouse assessed as decreased tumorigenesis at 50 mg/kg administered daily for 21 days and then observed an additional 14 days following cessation of treatment and measured after 55 days. It is filed as functional, organism-based. The note with it: time 21.0 day. In outline:
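Female nude mice, 8–12 weeks old, injected s.c. with 5×10^6 A375P cells in Matrigel. Treatment began 3 weeks later at tumor volume 150–250 mm³, groups of eight randomized. Daily i.p. dosing for 21 days in 2% N,N-dimethylacetamide/2% Cremophor EL/96% acidified water (pH ~4–5), vehicle controls. Caliper tumor volume twice weekly for 55 days; mean ±SE.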

The next data set relates to SK-MEL-2. Put plainly: Antiproliferative activity against human SK-MEL-2 cells expressing N-Ras Q61R mutant assessed as decrease in cell growth incubated for 72 hrs by CellTiter-Glo based luminescence assay. It is filed as functional. The settings on record: SK-MEL-2, 72 h. An outline of the steps: as §1
A short description of data set [3]: In vivo inhibition of ERK phosphorylation in human A375P cells xenografted in nude mouse at 50 mg/kg administered daily for 21 days and then observed an additional 14 days following cessation of treatment relative to control. It is filed as functional. The settings on record: 504 h, time 21 day.
The nature of data set [4]: Antiproliferative activity against human A375P cells expressing B-Raf V600E mutant assessed as decrease in cell growth incubated for 72 hrs by CellTiter-Glo based luminescence assay. It is filed as functional. An outline of the steps: as §1
Data set [5] is described as follows: Cytotoxicity against human HMEC cells assessed as decrease in cell growth incubated for 72 hrs by CellTiter-Glo based luminescence assay. It is filed as toxicity. An outline of the steps: as §1
The test system of data set [6] is Melanocyte. As to the kind of experiment: Induction of cell cycle arrest in normal human Melanocyte cells assessed as accumulation of cells at G1 phase at 10 uM incubated for 24 hrs by flow cytometry analysis. It is filed as toxicity, cell-based. An outline of the steps: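 Normal human melanocytes exposed to 1 and 10 μmol/L for 24 h. Cell cycle distribution measured by flow cytometry on a FACScan.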

Data set [7] is described as follows: Cytotoxicity against human PrEC cells assessed as decrease in cell growth incubated for 72 hrs by CellTiter-Glo based luminescence assay. It is filed as toxicity. In outline: as §1
In the next data set the test system is Malme-3M. As to the kind of experiment: Antiproliferative activity against human Malme-3M cells expressing B-Raf V600E mutant assessed as decrease in cell growth incubated for 72 hrs by CellTiter-Glo based luminescence assay. It is filed as functional. An outline of the steps:
as §1

In the next data set the test system is HT-1080. As to the kind of experiment: Antiproliferative activity against human HT-1080 cells expressing N-Ras Q61K mutant assessed as decrease in cell growth incubated for 72 hrs by CellTiter-Glo based luminescence assay. It is filed as functional. The note with it: HT-1080, 72 h. In outline:
as §1

For a further data set, the system named is HCT-116. As to the kind of experiment: Antiproliferative activity against human HCT-116 cells expressing K-Ras G13D mutant assessed as decrease in cell growth incubated for 72 hrs by CellTiter-Glo based luminescence assay. It is filed as functional. The note with it: HCT-116, 72 h. An outline of the steps:
as §1

The nature of data set [8]: Cytotoxicity against human HFF cells assessed as decrease in cell growth incubated for 72 hrs by CellTiter-Glo based luminescence assay. It is filed as toxicity. An outline of the steps: as §1
Another data set relates to COLO 205. As to the kind of experiment: Antiproliferative activity against human COLO 205 cells expressing B-Raf V600E mutant assessed as decrease in cell growth incubated for 72 hrs by CellTiter-Glo based luminescence assay. The settings on record: COLO 205, 72 h. It is filed as functional. An outline of the steps: as §1
Data set [9] can be described thus: Inhibition of BRAF V599E mutant (unknown origin) assessed as apparent inhibition constant incubated for 25 mins in presence of gamma-[33P]ATP. Further details: species or system Homo sapiens. The settings on record: read-out: Ki(app).
Another data set relates to WM-NCI. Put plainly: Inhibition of MEK in human WM-NCI cells assessed as decreased ERK phosphorylation at 2 micromol/L incubated for 60 mins by Western blotting analysis. It is filed as cell-based. The note with it: dose 2.0 µmol/L.
Data set [10] in a line: Inhibition of MEK in human HFF cells assessed as inhibition of ERK phosphorylation incubated for 60 mins by Western blotting analysis. It is filed as cell-based. The note with it: 1 h. In outline: (§2)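 Cells exposed for 60 min, then Western blot for phospho-ERK1/2 and total ERK1/2 with infrared imaging. […] DMSO control.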
(In general: In western blotting, separated proteins are transferred to a membrane and probed.)

A short description of data set [11]: Inhibition of MEK in human HMEC cells assessed as inhibition of ERK phosphorylation incubated for 60 mins by Western blotting analysis. It is filed as cell-based. The note with it: 1 h. In outline:
as §2

Data set [12] is described as follows: Inhibition of MEK in human SK-MEL-2 cells expressing N-Ras2 Q61R mutant assessed as inhibition of ERK phosphorylation incubated for 60 mins by Western blotting analysis. The note with it: SK-MEL-2, 1 h. It is filed as cell-based. An outline of the steps: as §2
A short description of data set [13]: Inhibition of MEK in human A375P cells expressing B-Raf V600E mutant assessed as inhibition of ERK phosphorylation incubated for 60 mins by Western blotting analysis. It is filed as cell-based. The settings on record: 1 h. In outline: as §2
Another data set has as its system WM-3434. Put plainly: Inhibition of MEK in human WM-3434 cells assessed as decreased ERK phosphorylation at 2 micromol/L incubated for 60 mins by Western blotting analysis. It is filed as cell-based. The note with it: dose 2.0 µmol/L.
Data set [14] is described as follows: Inhibition of MEK in human HCT-116 cells expressing K-Ras2 G13D mutant assessed as inhibition of ERK phosphorylation incubated for 60 mins by Western blotting analysis. The note with it: HCT-116, 1 h. It is filed as cell-based. An outline of the steps: as §2
The nature of data set [15]: Inhibition of MEK in human Malme-3M cells expressing B-Raf V600E mutant assessed as inhibition of ERK phosphorylation incubated for 60 mins by Western blotting analysis. It is filed as cell-based. The settings on record: 1 h. An outline of the steps:
as §2

Data set [16] can be described thus: Inhibition of MEK in human PrEC cells assessed as inhibition of ERK phosphorylation incubated for 60 mins by Western blotting analysis. It is filed as cell-based. The settings on record: 1 h. In outline: as §2
Data set [17] has as its system Melanocyte. As to the kind of experiment: Inhibition of MEK in normal human Melanocyte cells assessed as decreased ERK phosphorylation at 2 micromol/L incubated for 60 mins by Western blotting analysis. It is filed as cell-based. The note with it: dose 2.0 µmol/L.
A short description of data set [18]: Inhibition of MEK in human HT-1080 cells expressing N-Ras2 Q61K mutant assessed as inhibition of ERK phosphorylation incubated for 60 mins by Western blotting analysis. It is filed as cell-based. The note with it: HT-1080, 1 h. An outline of the steps:
as §2

Data set [19] is described as follows: Inhibition of MEK in human SK-MEL-28 cells expressing B-Raf V600E mutant assessed as inhibition of ERK phosphorylation incubated for 60 mins by Western blotting analysis. The settings on record: SK-MEL-28, 1 h. It is filed as cell-based. An outline of the steps:
as §2

The nature of data set [20]: Inhibition of MEK in human HT-29 cells expressing B-Raf V600E mutant assessed as inhibition of ERK phosphorylation incubated for 60 mins by Western blotting analysis. It is filed as cell-based. The note with it: HT-29, 1 h. In outline: as §2
A short description of data set [21]: Inhibition of MEK in human COLO 205 cells expressing B-Raf V600E mutant assessed as inhibition of ERK phosphorylation incubated for 60 mins by Western blotting analysis. It is filed as cell-based. The note with it: COLO 205, 1 h. An outline of the steps:
as §2

The test system of the next data set is WM35. As to the kind of experiment: Inhibition of MEK in human WM35 cells assessed as decreased ERK phosphorylation at 2 micromol/L incubated for 60 mins by Western blotting analysis. It is filed as cell-based. The settings on record: dose 2.0 µmol/L.

Activity calls are given as the source filed them. The rule behind the calls is not given here.

Chain of RAF proto-oncogene serine/threonine-protein kinase (P04049 whole entry): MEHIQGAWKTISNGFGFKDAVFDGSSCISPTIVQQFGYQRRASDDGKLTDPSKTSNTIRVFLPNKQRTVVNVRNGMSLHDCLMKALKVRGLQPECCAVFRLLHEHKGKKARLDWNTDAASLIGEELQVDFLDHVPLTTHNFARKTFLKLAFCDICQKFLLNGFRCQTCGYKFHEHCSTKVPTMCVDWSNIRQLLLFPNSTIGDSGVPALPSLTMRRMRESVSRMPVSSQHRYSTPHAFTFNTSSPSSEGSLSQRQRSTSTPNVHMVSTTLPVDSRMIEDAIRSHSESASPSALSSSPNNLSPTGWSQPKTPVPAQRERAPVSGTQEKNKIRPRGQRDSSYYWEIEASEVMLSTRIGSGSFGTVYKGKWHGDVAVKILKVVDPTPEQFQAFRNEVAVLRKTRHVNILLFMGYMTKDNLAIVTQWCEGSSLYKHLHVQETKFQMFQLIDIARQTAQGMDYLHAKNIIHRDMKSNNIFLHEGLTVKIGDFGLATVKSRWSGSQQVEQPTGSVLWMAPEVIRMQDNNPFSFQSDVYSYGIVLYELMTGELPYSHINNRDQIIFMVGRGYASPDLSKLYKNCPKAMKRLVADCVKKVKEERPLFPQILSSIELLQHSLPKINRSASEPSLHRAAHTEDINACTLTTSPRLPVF

In general, EC50 refers to the concentration giving half of the maximal effect. A word on the inhibition in vivo: it is the percentage by which the read-out fell short of the control. `CN(C)CCOc1ccc(-c2nc(-c3ccncc3)c(-c3ccc4c(c3)CC/C4=N\O)[nH]2)cc1` [SB590885]: the 50% effective concentration (EC50) came out at 870 nM in the data set on HT-29; 120 nM in the data set on SK-MEL-28; 550 nM with SK-MEL-2; 370 nM in [4]; 150 nM in the data set on Malme-3M; 13000 nM in the data set on HT-1080. Further, the concentration giving a half-maximal response (EC50) with HCT-116 was 4600 nM; in the data set with COLO 205, 100 nM. Also, the Activity result (in [1]; in the data set on Melanocyte [6]) was “Toxic” in each case. The Ki in data set [2] is 1.72 nM. In the data set with A375P, the result was Active. Besides, the inhibition in vivo at 50 mg/kg in [3] was about 50%. Also, the EC50 at 72 h in [5] is 9200 nM; in data set [7] it was over 13000 nM; in [8], over 12000 nM.

With `CNC(=O)c1cc(Oc2ccc(NC(=O)Nc3ccc(Cl)c(C(F)(F)F)c3)cc2)ccn1` [SORAFENIB], the Ki in [9] was determined as 38 nM.

As to `O=C(NOCC1CC1)c1ccc(F)c(F)c1Nc1ccc(I)cc1Cl` [CI-1040], the EC50 in the data set on HT-29 was 360 nM; in the data set on SK-MEL-28 it was 220 nM; in data set [10] it was 4800 nM; in data set [11] it was 11 nM; in data set [12], 290 nM; in data set [13], 210 nM. Further, the EC50 in the data set on SK-MEL-2 was 360 nM; in [14], 61 nM; in [15] it was 520 nM; in [4], 240 nM; in data set [16], 39 nM; in data set [18], 66 nM. Moreover, the EC50 in [19] was 86 nM; in the data set on Malme-3M, 440 nM; in data set [20] it was 88 nM; in the data set with HT-1080 it was 1600 nM; in data set [21], 47 nM; in the data set on HCT-116, 2200 nM. Also, the EC50 with COLO 205 came to 230 nM. In addition, the inhibition entry in the data set with WM-NCI, in the data set with WM-3434, in the data set on Melanocyte [17] and in the data set with WM35 was “Active” each time. For the same compound, the EC50 at 72 h in data set [5] amounted to 580 nM; in [7], 490 nM; in data set [8], 4900 nM.
